Bioassay records from PubChem.
TAAR1 antagonist: human TAAR1 antagonism | Q96RJ0 | CHO RD-HGA16 TAAR1, Fluo-8 calcium fluorescence, antagonist | inhibition, % at 3 µM | actives 1.5% (n = 360,000);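 active = inhibition above a per-plate cutoff, the mean inhibition of test compounds on that plate plus 3 SD, cut at about 49% in these data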;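 also: 0% = DMSO plus EC80 beta-PEA response and 100% = DMSO alone without agonist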
Target sequence (Q96RJ0 whole entry, looked up): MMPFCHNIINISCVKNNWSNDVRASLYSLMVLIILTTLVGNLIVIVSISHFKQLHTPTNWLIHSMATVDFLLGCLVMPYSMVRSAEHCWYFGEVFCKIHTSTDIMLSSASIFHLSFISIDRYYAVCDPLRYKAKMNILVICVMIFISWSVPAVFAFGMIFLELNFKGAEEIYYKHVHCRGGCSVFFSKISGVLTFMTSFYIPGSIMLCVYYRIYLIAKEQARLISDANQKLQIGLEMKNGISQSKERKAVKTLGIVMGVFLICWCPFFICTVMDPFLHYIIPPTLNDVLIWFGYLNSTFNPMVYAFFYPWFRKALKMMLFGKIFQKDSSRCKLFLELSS
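Material: CHO RD-HGA16 cells bearing hTAAR1; compound dosing: one-point dosing, 3 µM nominal final; schedule: dye loading 75 min at 37 °C, then 30 min room temperature; measured by: calcium fluorescence with Fluo-8; control set: vehicle and agonist controls; replication: n of 1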
HCV NS3 hel inh: blocks Hepatitis C virus NS3 helicase unwinding; NS3 helicase DNA unwinding, Cy5 molecular beacon fluorescence; inhibition, % at 10.9 µM; actives 0.56% (n = 290,000); AID 1800;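 active = inhibition above the mean of all tested compounds plus 3 SD, set per campaign, cut at about 35% in these data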;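 also: 0% = DMSO wells and 100% = thioflavine S control wells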
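Compound dosing – single dose, 10.9 µM nominal final, DMSO 0.8% final · System – NS3 helicase fragment of HCV · Buffer or medium – MOPS pH 6.5, MgCl2, DTT, Tween20, BSA · Signal – Cy5 beacon fluorescence read at start and 1 h · Also added – annealed dual-labelled DNA beacon duplex, ATP-started · Schedule – 1 h at 25 °C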
core dimer inh: blocks dimerization of HCV core protein. inhibition, % at 5 µM. AID 1899. TR-FRET GST/Flag-core106 dimerization, 1536-well. actives 0.33% (n = 300,000);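 active = inhibition above the mean of all tested compounds plus 3 SD, set per screening campaign, cut at about 45% in these data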
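Assay system: tagged HCV core106 pair (GST and Flag); medium: KF-containing HEPES buffer, pH 7.45, DTT, CHAPS, BSA; also added: Eu donor and XL665 acceptor anti-tag antibodies; dosing: 5 µM single dose; timing: compound-protein-antibody incubation 4 h at 22.5 °C; signal: TR-FRET 671 and 617 nm emission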
TAAR1 ag: human TAAR1 agonism | Q96RJ0 | CHO RD-HGA16 TAAR1, Fluo-8 calcium fluorescence; vehicle wells 0%, saturating PEA agonist 100% | activation, % at 3 µM | actives 0.99% (n = 360,000) | AID 624467;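 active = activation above the mean activation of all test compounds in the run plus 3 SD, cut at about 38% in these data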
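test system = CHO RD-HGA16 cells carrying human TAAR1 plus Gα16 | schedule = 17-24 h seeding, 75 min 37 °C dye, 30 min RT | compound dosing = 3 µM single concentration | control set = DMSO and PEA EC100 | replicates = n 1 | signal = Fluo-8 fluorescence, 5 s baseline then 140 s kinetic read | measure = percent activation vs PEA EC100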
rCAG RNA binder: binds r(CAG) RNA repeats. r(CAG) RNA repeat, TO-PRO-1 dye displacement fluorescence. inhibition, % at 3 µM. actives 1.3% (n = 370,000);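 active = inhibition above the plate cutoff, the mean of all test compounds on that plate plus 3 SD, cut at about 35% in these data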;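 also: 0% = DMSO alone and 100% = 100 µM mitoxantrone as full dye displacement; higher means more dye released from RNA so lower well fluorescence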
rCAG binder conf: r(CAG) RNA repeat binding, confirmation; inhibition, % at 3 µM; TO-PRO-1 dye displacement fluorescence; shares compounds with rCAG RNA binder; AID 652065; actives 70% (n = 4,300);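 active = inhibition above a per-plate cutoff, the mean inhibition of sample wells plus 3 SD, cut at about 35% in these data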;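 also: loss of TO-PRO-1 fluorescence as compound displaces dye from 1x1 AA loop RNA; 0% = DMSO only wells and 100% = 100 µM mitoxantrone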
dCAG dye counter: counter-screen for rCAG RNA binders: DNA CAG dye complex inhibitors; shares compounds with rCAG RNA binder; d(CAG) DNA oligo TO-PRO-1 dye displacement, fluorescence; inhibition, % at 3 µM; actives 94% (n = 4,300);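 active = inhibition above its plate's cutoff, the mean test-well inhibition plus 3 SD, cut at about 4.8% in these data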;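 also: 0% = DNA dye mix with DMSO and 100% = 100 µM mitoxantrone; hits displace the dye from DNA and so lower well fluorescence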
DNA CAG DR: counter-screen for rCAG binders: inhibitors of DNA CAG TO-PRO-1 complex | DNA CAG/GTC duplex TO-PRO-1 dye displacement fluorescence | shares compounds with rCAG RNA binder | actives 20% (n = 250) | IC50, µM; in the data active = IC50 below about 10 µM
An asterisk follows results filed as active. This is a sample that favours compounds with a hit; in the whole collection about 3.7% have one here.

Results for COc1c(/C=C2\SC(=Nc3ccccc3Cl)NC2=O)cccc1[N+](=O)[O-] ?
TAAR1 antagonist: -5; HCV NS3 hel inh: 27; core dimer inh: 1; TAAR1 ag: -2; rCAG RNA binder: 37*; rCAG binder conf: 71*; dCAG dye counter: 29*; DNA CAG DR: inactive

What do the screens show for `CC(=O)Oc1cc2c(s1)CCN(C(C(=O)C1CC1)c1ccccc1F)C2` (stereo not drawn)?
rCAG RNA binder: 17

Results for O=C(Cc1ccc(Br)cc1)NNC(=O)Nc1ccc(Cl)cc1 ?
TAAR1 antagonist: 3; HCV NS3 hel inh: -8; core dimer inh: 4; TAAR1 ag: 2; rCAG RNA binder: 1

How did S=c1[nH]nc(-c2n[nH]c3c2CCC3)n1N=Cc1ccc(OCc2ccccc2)cc1 do in these assays?
rCAG RNA binder: 38*; rCAG binder conf: 43*; dCAG dye counter: 14*

How did CCOC(=O)c1sc(NS(=O)(=O)c2cc(C)ccc2C)nc1C do in these assays?
TAAR1 antagonist: 12; HCV NS3 hel inh: 14; core dimer inh: 10; TAAR1 ag: -3; rCAG RNA binder: 44*; rCAG binder conf: 32; dCAG dye counter: 7.7*

What do the screens show for `O=C(O)Cn1cc(/C=C2/SC(=O)N(CC(=O)N3CCCCCC3)C2=O)c2ccccc21`?
TAAR1 antagonist: 0; HCV NS3 hel inh: 22; core dimer inh: -2; TAAR1 ag: 1; rCAG RNA binder: 40*; rCAG binder conf: 37*; dCAG dye counter: 10*

Results for COc1ccc(NS(=O)(=O)c2ccc3nc(COc4ccc5ccccc5c4)[nH]c3c2)cc1 ?
TAAR1 antagonist: 30; HCV NS3 hel inh: -6; core dimer inh: 14; TAAR1 ag: 3; rCAG RNA binder: 51*; rCAG binder conf: 19; dCAG dye counter: 14*

What do the screens show for `COc1ccc(-c2cc(C(=O)Nc3ccc(S(N)(=O)=O)cc3)c3ccccc3n2)cc1OC`?
TAAR1 antagonist: 7; HCV NS3 hel inh: 8; core dimer inh: -2; TAAR1 ag: 7; rCAG RNA binder: 17

Results for CC(=O)Nc1ccc(-c2csc(NC(=O)c3ccc(C)o3)n2)cc1 ?
TAAR1 antagonist: 42; HCV NS3 hel inh: -12; core dimer inh: 14; TAAR1 ag: 17; rCAG RNA binder: 9

How did O=c1cc(C(F)(F)F)nc(SCc2cccc3ccccc23)[nH]1 do in these assays?
TAAR1 antagonist: -54; HCV NS3 hel inh: -33; core dimer inh: 7; TAAR1 ag: -2; rCAG RNA binder: 69*; rCAG binder conf: 40*; dCAG dye counter: 10*

How did CCOC(=O)N1CCN(C(=O)C[C@@H]2C(=O)N(Cc3ccc(OC)cc3)/C3=C/CCCCC[C@@]32C(=O)OCC)CC1 do in these assays?
rCAG RNA binder: 0

Results for CCc1ccc(NC(=O)C(CC)Sc2nc3ccsc3c(=O)n2CCC(=O)O)cc1 (stereo not drawn) ?
TAAR1 antagonist: -11; HCV NS3 hel inh: 1; core dimer inh: 7; TAAR1 ag: 4; rCAG RNA binder: 38*; rCAG binder conf: 23; dCAG dye counter: 4.4*

How did Cc1ccc2nc(Cl)c(/C=N/Nc3ccc(C(=O)O)cc3)cc2c1 do in these assays?
TAAR1 antagonist: -22; HCV NS3 hel inh: 21; core dimer inh: -3; TAAR1 ag: 0; rCAG RNA binder: 41*; rCAG binder conf: 23; dCAG dye counter: 5.3*
